The array DNA melting data of Ke et al. (doi:10.1101/2024.01.08.574731)

Key:
[1] = melting temperature; fluorescence melt of hairpins on a sequencing array, two-state fit, raised by 9.35 °C to match UV melts; settings: sodium 0.088 M
In short: (§1)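 Folding enthalpy and melting temperature come from bootstrapped two-state fits to Cy3 fluorescence of library hairpins carrying annealed Cy3 and quencher oligos on a sequenced MiSeq flow cell. Imaging was done in 50 mM Na-HEPES pH 8.0, 25 mM NaCl, stepping by 2.5 °C up to 60 °C, and signals were normalised to pre-quench Cy3 and to control constructs. Results of four replicates were combined by inverse variance, and fitted temperatures were raised by 9.35 °C to match UV melts.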

[2] = folding enthalpy; higher = less favourable; fluorescence melt of hairpins on a sequencing array, two-state fit; settings: sodium 0.088 M
In short: as §1

Sequence | Tm [1] | folding enthalpy [2]
GTTCCGGGAAACCGGAGC (.(((((....))))).) | 53.6 °C | -22.4 kcal/mol
GCCGCTGGAAACAGCGAC (.(((((....))))).) | 52.6 °C | -13.9 kcal/mol
GATCACTGGTGTGATC ((((((....)))))) | 58 °C | -36.7 kcal/mol
GCGAGCTTCGC ((((...)))) | 49 °C | -18.5 kcal/mol
GATCAAAAAATTGATC ((((((....)))))) | 32.4 °C | -17.5 kcal/mol
GGACGACCGAAAGGTTCC (((..(((....)))))) | 31.3 °C | -13.8 kcal/mol
GGTTTACCGAAAGGTACC (((..(((....)))))) | 32.4 °C | -9.75 kcal/mol
GATCCGAGCGCGGATC ((((((....)))))) | 58.8 °C | -42.4 kcal/mol
GACCGCGAAAGCGATGTC ((((((....)))..))) | 44.3 °C | -14.9 kcal/mol
GCACTGCGAAAGCATAGC ((..(((....)))..)) | 35.6 °C | -15.3 kcal/mol
GATCCTGGAGAGGATC ((((((....)))))) | 54 °C | -34.7 kcal/mol
GTTCCGGGAAACTGGAGC (.(((.(....).))).) | 36.1 °C | -21.2 kcal/mol
GCGTGATCGAAAGATCGC (((..(((....)))))) | 47.5 °C | -15.6 kcal/mol
GTGTACGGAAACGTATAC ((.((((....)))).)) | 46.6 °C | -29.1 kcal/mol
GTCGAGACGAAAGTCGAC (((..(((....)))))) | 51.4 °C | -20.9 kcal/mol
GACTTTGAAAAAAGTC ((((((....)))))) | 48.6 °C | -40.6 kcal/mol
GCCTTCGAAAGAATGGC ((((((....))).))) | 49 °C | -27.2 kcal/mol
CTTTTGAAAAAAAG (((((....))))) | 30.1 °C | -7.85 kcal/mol
GCACAGGGAAACCCGTGC ((((.((....)).)))) | 55.4 °C | -36.8 kcal/mol
GGAACTCCGAAAGGATCC (((..(((....)))))) | 27 °C | -7.77 kcal/mol
GAAAACGAAAGTTTCTTC ((((((....)))..))) | 46.6 °C | -35 kcal/mol
GATCTGACGGCAGATC ((((((....)))))) | 51.4 °C | -49.4 kcal/mol
GAGTATGCGAAAGCACTC (((..(((....)))))) | 38.8 °C | -14.9 kcal/mol

Sequence | Tm [1] | folding enthalpy [2]
GACCAACGAAAGTTTGTC (((.(((....))).))) | 41.7 °C | -26.9 kcal/mol
GCAGTTGGAAACAACCGC ((.((((....)))).)) | 44.1 °C | -23.6 kcal/mol
GCAACATCGAAAGATTGC (((..(((....)))))) | 34.2 °C | -19.8 kcal/mol
GCGGATGCCGC ((((...)))) | 58.8 °C | -10.5 kcal/mol
GATCCTCCGTAGGATC ((((((....)))))) | 48.5 °C | -20.4 kcal/mol
GGAGCCGAAAGGCCATCC ((((((....)))..))) | 31.6 °C | -8.68 kcal/mol
GATCACAAACGTGATC ((((((....)))))) | 55.6 °C | -33.2 kcal/mol
GTATCACGAAAGTGCTAC (((.(((....))).))) | 41.1 °C | -22.7 kcal/mol
GTCTTAGGAAACTAAGGC (.(((((....))))).) | 42.9 °C | -25.9 kcal/mol
GGAGCCGAAAGGCCTTCC ((((((....)))..))) | 46.2 °C | -15.4 kcal/mol
GAAAGCGGAAACGCTCTC ((.((((....)))).)) | 35 °C | -12.3 kcal/mol
GCTGTGCGAAAGCCCGGC ((.(.((....)).).)) | 46.8 °C | -20 kcal/mol
GAAAGGCGAAAGCCGTTC (((.(((....))).))) | 46.7 °C | -11.9 kcal/mol
GATCTCAACAGAGATC ((((((....)))))) | 54.9 °C | -44.3 kcal/mol
GGTCGCGAAAGCGCACC ((((((....))).))) | 60.3 °C | -20.8 kcal/mol
GAATAACCGAAAGGTTTC (((..(((....)))))) | 25.6 °C | -15.1 kcal/mol
GTGACAGGAAACCGTCAC (((((.(....).))))) | 50.4 °C | -34.6 kcal/mol
GATCGTGTCCACGATC ((((((....)))))) | 60.3 °C | -45.8 kcal/mol
GTTTGCTCGAAAGAGAAC (((..(((....)))))) | 27 °C | -14.7 kcal/mol
GGTCAGCGAAAGCTCACC (((.(((....))).))) | 41.7 °C | -18.9 kcal/mol
GATCTAAAGATAGATC ((((((....)))))) | 30.6 °C | -16.5 kcal/mol
GTTCTGGGAAACCAAAAC (((.(((....))).))) | 26.5 °C | -12.4 kcal/mol
GATAACCGAAAGGTATC (((.(((....)))))) | 38.9 °C | -17.4 kcal/mol
